# Most compounds without a hit are left out; they make up all but 6.1% or so of the library.
# BB579 growth dn: reduces growth of yeast BB579 in restrictive medium; S. cerevisiae BB579 growth, OD615, 48 h; inhibition, % at 10 µM; 140,000 tested, 0.51% active; AID 804;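 active = inhibition above a set limit, 3 SD over the mean compound inhibition, cut at about 44% in these data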
#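 System: Saccharomyces cerevisiae DeaD strain BB579, replicative lifespan model yeast. Buffer or medium: restrictive glucose-based CSMM-D medium. Doses: one dose, 10 µM compound with 0.25% DMSO. Timing: 4 h preincubation and 48 h exposure at 30 °C. Detection: turbidity as optical density at 615 nm. Benchmarks: amphotericin B 10 µg/mL, positive.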
# WT yeast gro inh: growth inhibition of WT yeast, mitochondrial fusion screen; mitochondrial fusion phenotypic screen, WT strain; inhibition, % at 10 µM; 190,000 tested, 2.1% active; in the data active = inhibition above about 58%; tested in S. cerevisiae
# DAT uptake mod: human DAT dopamine uptake with cocaine, either direction; Q01959; 110,000 tested, 1.3% active; B-score at 10 µM; LLC-PK1 hDAT cells, [14C]-dopamine uptake with cocaine IC80; actives deviate in either direction;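 active = Z score or B-score, a plate-position-corrected score, falls beyond the plate's 99.7% confidence bounds, in either direction; inactive = both scores lie inside the 99.7% bounds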;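 note: scored against the spread of the other compound wells on the same plate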
# Target sequence (Q01959 whole entry, looked up): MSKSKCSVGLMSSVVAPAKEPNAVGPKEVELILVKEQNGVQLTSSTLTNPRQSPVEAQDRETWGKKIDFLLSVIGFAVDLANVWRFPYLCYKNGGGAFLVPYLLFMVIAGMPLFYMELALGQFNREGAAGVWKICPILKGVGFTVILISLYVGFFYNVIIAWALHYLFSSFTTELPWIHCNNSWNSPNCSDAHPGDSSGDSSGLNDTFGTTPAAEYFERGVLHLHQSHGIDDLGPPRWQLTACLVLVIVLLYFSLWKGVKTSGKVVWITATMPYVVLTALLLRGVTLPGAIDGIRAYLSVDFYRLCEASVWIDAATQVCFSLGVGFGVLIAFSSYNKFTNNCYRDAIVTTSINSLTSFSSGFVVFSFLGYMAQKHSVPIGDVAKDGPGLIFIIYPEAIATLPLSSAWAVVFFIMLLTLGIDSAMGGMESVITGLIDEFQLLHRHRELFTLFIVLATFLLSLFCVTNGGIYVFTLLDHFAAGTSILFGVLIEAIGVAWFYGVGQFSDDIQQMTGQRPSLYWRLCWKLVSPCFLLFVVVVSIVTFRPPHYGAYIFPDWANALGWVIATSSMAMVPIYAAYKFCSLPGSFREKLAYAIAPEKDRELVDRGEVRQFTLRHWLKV
# RAM inhibit: blocks the yeast RAM network; inhibition, % at 50 µM; 190,000 tested, 1.8% active; S. cerevisiae dse1pr::URA3 reporter, 5-FOA growth OD615, 2 d; analog-sensitive cbk1-as2 kinase mutant strain;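 active = inhibition above a set limit, 3 SD over mean compound inhibition, cut at about 8.4% in these data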;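 note: 0% = DMSO-only wells with no growth and 100% = 10 µM 1-NA-PP1 full growth; inhibition rescues growth on 5-FOA so higher OD means more RAM inhibition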
# Yeast lifespan up: extends the lifespan of yeast; S. cerevisiae growth with nicotinamide, OD615; deaD strain in restrictive glucose medium; inhibition of the nicotinamide effect, % at 10 µM; 130,000 tested, 0.68% active; AID 775;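 active = inhibition above a set limit, placed 3 SD over the median of all compounds, cut at about 26% in these data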;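 note: 0% = nicotinamide-treated wells and 100% = cells grown without nicotinamide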
#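 assay system = DeaD-strain S. cerevisiae | measured by = absorbance at 615 nm | probe or stimulus = nicotinamide 1.5 mM | buffer or medium = CSMM-D glucose medium, restrictive | times = 48 h at 30 °C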
# Measles CPE: protection of cells from measles virus. Measles virus-infected cells, CPE protection, absorbance. protection (pct of control), % at 4 µM. 140,000 tested, 1.5% active. AID 841; in the data active = protection mostly above about 24%, no sharp cut-off; inactive = mostly below about 26%
# * hit, by the source's call; . = no result given.
SMILES,BB579 growth dn,WT yeast gro inh,DAT uptake mod,RAM inhibit,Yeast lifespan up,Measles CPE
c1ccc(-c2nc(N3CCCCC3)nc3ccccc23)cc1,-25,68*,0.72,0,.,17
O=[N+]([O-])c1cc(/C=N/n2c(-c3cccnc3)n[nH]c2=S)ccc1Cl,-25,-1,.,4,3,29*
CCn1c(CN2CCN(c3ccc(Cl)cc3)CC2)nc2ccccc21,-36,60*,0.15,0,.,29
Cc1cccc(-n2c(O)c(C=Nc3c(C)n(C)n(-c4ccccc4)c3=O)c3ccccc3c2=O)n1,-29,9,3.8*,0,-13,11
Cc1cc(C)n(-c2nc3ccccc3nc2Nc2ccc3c(c2)OCO3)n1,-47,10,-0.044,7,-2,42*
CC1=CS/C(=C(/C#N)C(=O)N2CCCCC2)N1c1ccccc1,-5,8,-0.46,1,-5,33*
O=C(CNCc1ccccc1Cl)Nc1ccccc1N1CCCCC1,.,80*,.,1,.,.
Cc1ccc2nc(/C(C#N)=C/c3cn[nH]c3-c3ccc(F)cc3)[nH]c2c1,-32,13,2,10*,-11,2
CCCOc1ccc(C2C(C(=O)c3ccco3)=C(O)C(=O)N2CCN2CCOCC2)cc1OC (stereo unspecified),-31,58*,.,0,-22,47*
CCOC(=O)c1[nH]nc(C(=O)c2ccc(Br)cc2)c1O,-35,23,0.65,2,48*,.
COc1ccc(-c2n[nH]c(C)c2-c2ccc(Cl)cc2)c(O)c1OC,-75,36,-0.02,2,-9,3
N#CCSCC(=O)Nc1ccc(Br)cc1,-31,-8,-0.88,1,-22,73*
CCOc1cc(/C=N/NC(=O)COc2ccccc2C)ccc1OC(=O)c1cccs1,-33,65*,0.73,1,-7,13
Cc1ccccc1-n1c(SC2CCOC2=O)nnc1-c1ccncc1 (stereo unspecified),.,-9,.,0,.,.
CC(NC(=O)Cn1ccsc1=N)C12CC3CC(CC(C3)C1)C2 (stereo unspecified),-23,11,-6.3*,1,-1,22
CC(OC(=O)c1ccccc1Nc1ccc(SC(F)F)cc1)C(N)=O (stereo unspecified),42,81*,.,1,-6,7
C=CCn1c(SCC(=O)NCC2CCCO2)nnc1-c1ccccc1 (stereo unspecified),.,-6,.,3,.,.
CC(C)(C)CC(C)(C)NC(=O)CSCC(=O)Nc1ccc2ccccc2c1,3,68*,0.16,3,.,12
CCCC1CC(C)(c2csc(Nc3ccc(OCC)cc3)n2)OC1=O (stereo unspecified),-36,69*,-0.2,1,.,5
OCCn1nc2c3ccccc3nc-2n(-c2ccccc2)c1=S,-27,21,-7.2*,3,-15,20
CCCNC(=S)Nc1ccc(Oc2ccccc2)cc1,-3,-18,0.028,-1,-11,2
CN(c1cccc(NC(=O)CN(c2ccc(C34CC5CC(CC(C5)C3)C4)cc2)S(C)(=O)=O)c1)S(C)(=O)=O,-27,-4,0.49,2,0,4
O=C(Nc1ccc(Cl)cc1)c1csc(Cc2ccccc2)n1,.,74*,.,5,.,.
CCCNC(=O)[C@H](Cc1c[nH]c2ccccc12)NC(=O)c1ccccc1Cl,-5,-1,.,1,1,32*
O=C(NCc1ccccn1)c1cc(-c2ccccc2)nc2ccccc12,-33,-3,.,0,1,11
SMILES,BB579 growth dn,WT yeast gro inh,DAT uptake mod,RAM inhibit,Yeast lifespan up,Measles CPE
COc1ccc(CCNC(=O)c2c(O)c3cccc4c3n(c2=O)CC4)cc1,-55,-16,0.039,8.5*,30,0
COc1cc(OC)cc(C(=O)OCCNC(=O)Cn2cnc3c2c(=O)n(C)c(=O)n3C)c1,.,-11,.,-1,.,.
O=C(Nc1cccn(Cc2ccccc2)c1=O)NC1CCCCC1,-32,3,0.93,2,-4,19
COc1ccc(N2CCN(S(=O)(=O)c3ccc(OC)cc3)CC2)cc1,2,8,0.94,4,.,5
COc1ccc(S(=O)(=O)N(CC(=O)O)c2ccccn2)cc1,3,-3,-0.67,0,-5,15
CCSc1nnc(CNc2ccc(F)cc2)n1CC1CCCO1 (stereo unspecified),-20,3,-0.013,0,-11,46*
Cc1ccccc1N(CC(=O)N/N=C/c1cc(Br)c(C)o1)S(C)(=O)=O,-11,16,.,1,-5,13
O=C(Nc1cccn(Cc2ccc(F)cc2)c1=O)NC1CCCCC1,-24,10,2.3*,2,-1,0
CCOC(=O)c1cnc2c(C)c(-c3ccccc3)[nH]n2c1=O,-3,11,-0.88,0,2,3
CN(C)CCCN(Cc1ccccc1)C(=S)Nc1ccc(SC(F)F)cc1,.,10,.,2,.,.
CC(O)CNc1nc2ccccc2n1-c1ncnc2sc3c(c12)CCC3 (stereo unspecified),0,15,2.8*,1,-6,18
O=C(NCc1ccccc1)c1ccc(S(=O)(=O)N2CCCC2)cc1,-17,.,0.077,1,2,46
Cc1ccc(COc2ccc(Br)cc2/C=N/O)cc1,89*,52,-0.96,4,-8,15
O=S(=O)(Nc1nc2ccccc2nc1NCc1ccco1)c1ccc(Cl)cc1,-69,58*,-0.34,3,5,4
NC(=O)NC(=O)COC(=O)CCSc1ccccc1,.,-46,.,2,.,.
CC1CCN(c2nnc(N3CCC(C)CC3)c3ccccc23)CC1,.,30,.,1,.,.
COc1cc([N+](=O)[O-])ccc1NC(=O)CCCOc1cc(C)ccc1C,-23,20,.,9.9*,-1,9
COC(=O)CSc1nc(-c2ccccc2)c2c(c1C#N)CCCC2,-52,27,-0.26,8.6*,0,16
O=C(NNc1ccc([N+](=O)[O-])cc1)C1CC2CCCC(C1)C2=O (stereo unspecified),-39,16,0.81,0,-2,2
CCNC(=O)NC(=O)COc1ccccc1C#N,-20,-8,0.83,2,-7,4
N#Cc1c(N)n(CCOC(=O)c2cccc(Br)c2)c2nc3ccccc3nc12,-61,10,-0.49,5,-17,4
CC(CC(=O)O)Nc1ccccc1O (stereo unspecified),.,-4,.,1,.,.
COc1cc(NC(=S)N2CCN(c3ccccn3)CC2)c(OC)cc1Cl,-16,14,.,0,-6,3
Cc1noc(C)c1S(=O)(=O)N1CCCCC1,-34,4,-0.057,0,-2,2
CN(C)c1nc2c(c(=O)[nH]c(=O)n2C)n1Cc1ccccc1Br,-36,17,-0.046,0,7,3
